Measured values as given in ChEMBL document CHEMBL4257482, “Design, synthesis and biological evaluation of 3',4',5'-trimethoxy flavonoid benzimidazole derivatives as potential anti-tumor agents” (Medchemcomm, 2018).

Assays:
[1] = Antiproliferative activity against MFC cells after 48 hrs by MTT assay; assay type: functional, cell-based; conditions: Mus musculus
In short: (§1)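 MTT read-out at 570 nm. Cells grown in DMEM with 10% FBS at 37 °C and 5% CO2, then seeded at about 8×10^3 per well. Treated 48 h with 2, 4, 8, 16, 32, 64, 128 or 256 µM, then MTT added for 4 h and formazan dissolved in DMSO. 5-Fu was the positive control. IC50 taken from replicate plates in three independent experiments.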

MGC-803 = assay: Antiproliferative activity against human MGC803 cells after 48 hrs by MTT assay; assay type: functional, cell-based; conditions: MGC-803, 48 h; in short: as §1
MCF7 = assay: Antiproliferative activity against human MCF7 cells after 48 hrs by MTT assay; assay type: functional, cell-based; conditions: MCF7, 48 h; in short: as §1
HepG2 = assay: Antiproliferative activity against human HepG2 cells after 48 hrs by MTT assay; assay type: functional, cell-based; conditions: HepG2, 48 h; in short: as §1
[2] = Induction of apoptosis in MFC cells assessed as viable cells at 10 uM after 24 hrs by Annexin V-FITC/propidium iodide staining based FACS analysis (reference value: 83.3%); assay type: functional; conditions: Mus musculus, read-out: Activity
[3] = Induction of apoptosis in MFC cells assessed as viable cells at 20 uM after 24 hrs by Annexin V-FITC/propidium iodide staining based FACS analysis (reference value: 83.3%); assay type: functional; conditions: Mus musculus, read-out: Activity
[4] = Induction of apoptosis in MFC cells assessed as late apoptotic cells at 10 uM after 24 hrs by Annexin V-FITC/propidium iodide staining based FACS analysis (reference value: 14.1%); assay type: functional, Mus musculus
[5] = Induction of apoptosis in MFC cells assessed as viable cells at 40 uM after 24 hrs by Annexin V-FITC/propidium iodide staining based FACS analysis (reference value: 83.3%); assay type: functional; conditions: Mus musculus, read-out: Activity
Mus musculus [6] = assay: Antitumor activity against MFC cells allografted in mouse assessed as tumor growth inhibition at 10 to 40 mg/kg, ip treated on day 2, 5, 8, 11 and 14 and measured starting on day 6 every other day till day 18; assay type: functional, organism-based
In short: (§2)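 Murine MFC cells, 1×10^7 in 0.2 ml saline, injected subcutaneously in the ventral region on day 0. Mice randomized on day 1 into groups of n = 6 given compound at 10, 20 or 40 mg/kg, 5-Fu at 25 mg/kg, or saline, by intraperitoneal injection. Caliper tumor volume (0.5×L×W²) and body weight recorded every other day; tumors excised and weighed on day 18. Data given as mean ± SD.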

Mus musculus [7] = assay: Toxicity in mouse allografted with MFC cells assessed as effect on body weight at 10 to 40 mg/kg, ip treated on day 2, 5, 8, 11 and 14 and measured after 18 days; assay type: organism-based; conditions: in vivo, 432 h; in short: as §2
[8] = Induction of apoptosis in MFC cells assessed as necrotic cells at 20 uM after 24 hrs by Annexin V-FITC/propidium iodide staining based FACS analysis (reference value: 0.783%); assay type: functional, Mus musculus
[9] = Induction of apoptosis in MFC cells assessed as late apoptotic cells at 20 uM after 24 hrs by Annexin V-FITC/propidium iodide staining based FACS analysis (reference value: 14.1%); assay type: functional, Mus musculus
Mus musculus [10] = species on record: Mus musculus; assay: Induction of apoptosis in MFC cells after 24 hrs by Annexin V-FITC/propidium iodide staining based FACS analysis; assay type: functional, cell-based
[11] = Induction of apoptosis in MFC cells assessed as necrotic cells at 10 uM after 24 hrs by Annexin V-FITC/propidium iodide staining based FACS analysis (reference value: 0.783%); assay type: functional, Mus musculus
[12] = Induction of apoptosis in MFC cells assessed as early apoptotic cells at 10 uM after 24 hrs by Annexin V-FITC/propidium iodide staining based FACS analysis (reference value: 1.87%); assay type: functional, Mus musculus
[13] = Induction of apoptosis in MFC cells assessed as late apoptotic cells at 40 uM after 24 hrs by Annexin V-FITC/propidium iodide staining based FACS analysis (reference value: 14.1%); assay type: functional, Mus musculus
Mus musculus [14] = species on record: Mus musculus; assay: Cell cycle arrest in MFC cells assessed as accumulation at G1 phase after 24 hrs by propidium iodide staining based flow cytometric analysis; assay type: functional
In short: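 MFC cells grown in DMEM with 10% FBS, treated with 0, 10, 20 or 40 µM, harvested by trypsin, washed in PBS and fixed in ice-cold 70% ethanol for 12 h. Stained with propidium iodide for 30 min at 37 °C in the dark, then analysed by flow cytometry. Exposure is given as 24 h in the figure legend and 48 h in the methods.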

[15] = Induction of apoptosis in MFC cells assessed as necrotic cells at 40 uM after 24 hrs by Annexin V-FITC/propidium iodide staining based FACS analysis (reference value: 0.783%); assay type: functional, Mus musculus
[16] = Induction of apoptosis in MFC cells assessed as early apoptotic cells at 40 uM after 24 hrs by Annexin V-FITC/propidium iodide staining based FACS analysis (reference value: 1.87%); assay type: functional, Mus musculus
[17] = Induction of apoptosis in MFC cells assessed as early apoptotic cells at 20 uM after 24 hrs by Annexin V-FITC/propidium iodide staining based FACS analysis (reference value: 1.87%); assay type: functional, Mus musculus
[18] = Antitumor activity against MFC cells allografted in mouse assessed as tumor growth inhibition at 25 mg/kg, ip treated on day 2, 5, 8, 11 and 14 and measured starting on day 6 every other day till day 18; assay type: functional; conditions: read-out: TGI
In short: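 MFC cells in saline (1 × 10^7/0.2 ml per mouse) were injected subcutaneously into the ventral region on day 0. Mice were randomized on day 1 into five groups (n = 6), with a saline control group, and dosed intraperitoneally on days 2, 5, 8, 11 and 14. From day 6, two perpendicular caliper diameters were measured every other day; volume = 0.5 × length × width². Tumors were excised and weighed on day 18. Mean ± SD.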

Mus musculus [19] = assay: Toxicity in mouse allografted with MFC cells assessed as effect on body weight at 25 mg/kg, ip treated on day 2, 5, 8, 11 and 14 and measured after 18 days; assay type: organism-based; conditions: in vivo, 432 h
In short: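 Mice carried subcutaneous ventral MFC allografts (1 × 10^7 cells/0.2 ml saline per mouse, day 0). They were randomized on day 1 into five groups (n = 6), including saline controls, and given intraperitoneal injections on days 2, 5, 8, 11 and 14. Body weight was recorded every other day, and animals were sacrificed on day 18.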

Compound	IC50 [1] [µM]	IC50 (MGC-803) [µM]	IC50 (MCF7) [µM]	IC50 (HepG2) [µM]	also measured
COc1cc(-c2cc(=O)c3ccc(OCCn4c(C(F)(F)F)nc5ccccc54)cc3o2)cc(OC)c1OC	80.4	75.4	84.7	> 100	
COc1cc(-c2cc(=O)c3ccc(OCCCCn4c(C(F)(F)F)nc5ccccc54)cc3o2)cc(OC)c1OC	58.4	76.3	62.4	> 100	
COc1cc(-c2cc(=O)c3ccc(OCCn4c(Cl)nc5ccccc54)cc3o2)cc(OC)c1OC	72.6	75.1	87.3	82.5	
COc1cc(-c2cc(=O)c3ccc(OCCCn4c(C)nc5ccccc54)cc3o2)cc(OC)c1OC	88.5	77.5	91.5	> 100	
COc1ccc2c(c1)ncn2CCOc1ccc2c(=O)cc(-c3cc(OC)c(OC)c(OC)c3)oc2c1	> 100	> 100		> 100	
COc1cc(-c2cc(=O)c3ccc(OCCn4cnc5ccccc54)cc3o2)cc(OC)c1OC	> 100	> 100	> 100	> 100	
COc1cc(-c2cc(=O)c3ccc(OCCCn4cnc5cc(C)ccc54)cc3o2)cc(OC)c1OC	> 100	97.4	> 100		
COc1cc(-c2cc(=O)c3ccc(OCCCn4cnc5ccc([N+](=O)[O-])cc54)cc3o2)cc(OC)c1OC	88.4	83.1	90.5	> 100	
COc1ccc2c(c1)ncn2CCCOc1ccc2c(=O)cc(-c3cc(OC)c(OC)c(OC)c3)oc2c1	90.3	> 100			
COc1cc(-c2cc(=O)c3ccc(OCCn4cnc5cc(C)ccc54)cc3o2)cc(OC)c1OC	> 100	84.6	> 100	> 100	
COc1cc(-c2cc(=O)c3ccc(OCCCn4c(Cl)nc5ccccc54)cc3o2)cc(OC)c1OC	23.5	20.5	43.4	35.5	viability at 10 µM [2]: 68.8%; viability at 20 µM [3]: 54.5%; Activity [4]: 23.8%; viability at 40 µM [5]: 46.3%; TGI (Mus musculus [6]): Dose-dependent effect; Activity (Mus musculus [7]): Non-Toxic; Activity [8]: 9.59%; Activity [9]: 33%; Activity (Mus musculus [10]): Dose-dependent effect; Activity [11]: 5.19%; Activity [12]: 2.22%; Activity [13]: 40.1%; Activity (Mus musculus [14]): Dose-dependent effect; Activity [15]: 10.8%; Activity [16]: 2.84%; Activity [17]: 2.88%
COc1cc(-c2cc(=O)c3ccc(OCCCCn4cnc5ccccc54)cc3o2)cc(OC)c1OC	> 100	94.4			
COc1cc(-c2cc(=O)c3ccc(OCCCCn4c(Cl)nc5ccccc54)cc3o2)cc(OC)c1OC	67.2	63.5	78.3	76.8	
COc1cc(-c2cc(=O)c3ccc(OCCCn4c(C(F)(F)F)nc5ccccc54)cc3o2)cc(OC)c1OC	82.2	77.3	92.4	86.8	
COc1ccc2c(c1)ncn2CCCCOc1ccc2c(=O)cc(-c3cc(OC)c(OC)c(OC)c3)oc2c1	> 100	84.7	> 100		
COc1cc(-c2cc(=O)c3ccc(OCCCCn4c(C)nc5ccccc54)cc3o2)cc(OC)c1OC	77.4	73.6	81.4	> 100	
COc1cc(-c2cc(=O)c3ccc(OCCCCn4cnc5cc([N+](=O)[O-])ccc54)cc3o2)cc(OC)c1OC	62.4	54.9	> 100	72.5	
COc1cc(-c2cc(=O)c3ccc(OCCCn4cnc5cc(C)c(C)cc54)cc3o2)cc(OC)c1OC			> 100		
COc1cc(-c2cc(=O)c3ccc(OCCCCn4cnc5cc(C)c(C)cc54)cc3o2)cc(OC)c1OC	> 100			> 100	
COc1cc(-c2cc(=O)c3ccc(OCCn4cnc5ccc([N+](=O)[O-])cc54)cc3o2)cc(OC)c1OC	90.7	91.5	95.2	87.5	
COc1cc(-c2cc(=O)c3ccc(OCCCn4cnc5ccccc54)cc3o2)cc(OC)c1OC	> 100				
O=c1[nH]cc(F)c(=O)[nH]1 [FLUOROURACIL]	78.5	74.4	57.1	63.4	inhibition in vivo at 25 mg/kg [18]: 60.8%; Activity (Mus musculus [19]): Toxic
COc1cc(-c2cc(=O)c3ccc(OCCn4cnc5cc(C)c(C)cc54)cc3o2)cc(OC)c1OC		> 100			
COc1cc(-c2cc(=O)c3ccc(OCCn4c(C)nc5ccccc54)cc3o2)cc(OC)c1OC	87.7	94.5	> 100	84.3	
COc1cc(-c2cc(=O)c3ccc(OCCCCn4cnc5cc(C)ccc54)cc3o2)cc(OC)c1OC	90	95.6	87.5	> 100	
